Experimental data as given in publication PMC3085959 (Journal of medicinal chemistry, 2011).
“Also recorded” adds a separate entry of the source.

Experiments:
rats = assay: Rat forced swim test; type: in vivo; details: 10 mg/kg i.p., sub-chronic, 1 h before test, compared to vehicle
In short: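 Male Sprague-Dawley rats (200–225 g), naive, used once, tested in cylinders of 24–25 °C water, 22 cm deep. A 15 min pretest was followed 24 h later by a 5 min test. Dosing was i.p. in 10% β-hydroxypropyl cyclodextrin (2 mL/kg), 15 min after pretest and 1 h before test. Imipramine 15 mg/kg was the reference. Blinded video immobility scoring, one-way ANOVA.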

[1] = test system: cloned human dopamine receptor subtypes, serotonin receptor subtypes, alpha-adrenergic receptors, and opioid receptors; assay: CNS receptor screening, NIMH PDSP primary binding assays; details: 10 μM
[2] = biological target: serotonin transporter (SERT) (Rattus norvegicus, UniProt P31652); assay: Inhibition of [3H]serotonin uptake by SERT in rat cerebral cortex; type: biochemical
Chain of serotonin transporter (SERT) (P31652 whole entry): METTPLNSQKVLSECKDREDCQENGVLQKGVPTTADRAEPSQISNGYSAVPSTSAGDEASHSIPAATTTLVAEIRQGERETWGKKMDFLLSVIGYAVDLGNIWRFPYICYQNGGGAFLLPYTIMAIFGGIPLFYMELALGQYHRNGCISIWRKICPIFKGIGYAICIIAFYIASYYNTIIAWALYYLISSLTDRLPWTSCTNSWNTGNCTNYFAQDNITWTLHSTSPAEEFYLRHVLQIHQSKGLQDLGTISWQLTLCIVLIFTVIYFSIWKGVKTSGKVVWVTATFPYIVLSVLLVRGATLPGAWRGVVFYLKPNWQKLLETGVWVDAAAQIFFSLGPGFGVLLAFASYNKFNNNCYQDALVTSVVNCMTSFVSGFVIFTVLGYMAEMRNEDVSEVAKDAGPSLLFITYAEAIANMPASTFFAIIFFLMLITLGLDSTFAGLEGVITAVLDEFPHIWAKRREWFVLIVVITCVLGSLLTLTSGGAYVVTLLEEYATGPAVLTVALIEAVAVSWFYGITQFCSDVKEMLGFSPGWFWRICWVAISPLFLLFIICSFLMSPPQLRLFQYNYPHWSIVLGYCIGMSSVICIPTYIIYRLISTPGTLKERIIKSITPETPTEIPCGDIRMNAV

[3] = biological target: dopamine transporter (DAT) (Rattus norvegicus, UniProt P23977); assay: Inhibition of [3H]dopamine uptake by DAT in rat striatum; type: biochemical
Chain of dopamine transporter (DAT) (P23977 whole entry): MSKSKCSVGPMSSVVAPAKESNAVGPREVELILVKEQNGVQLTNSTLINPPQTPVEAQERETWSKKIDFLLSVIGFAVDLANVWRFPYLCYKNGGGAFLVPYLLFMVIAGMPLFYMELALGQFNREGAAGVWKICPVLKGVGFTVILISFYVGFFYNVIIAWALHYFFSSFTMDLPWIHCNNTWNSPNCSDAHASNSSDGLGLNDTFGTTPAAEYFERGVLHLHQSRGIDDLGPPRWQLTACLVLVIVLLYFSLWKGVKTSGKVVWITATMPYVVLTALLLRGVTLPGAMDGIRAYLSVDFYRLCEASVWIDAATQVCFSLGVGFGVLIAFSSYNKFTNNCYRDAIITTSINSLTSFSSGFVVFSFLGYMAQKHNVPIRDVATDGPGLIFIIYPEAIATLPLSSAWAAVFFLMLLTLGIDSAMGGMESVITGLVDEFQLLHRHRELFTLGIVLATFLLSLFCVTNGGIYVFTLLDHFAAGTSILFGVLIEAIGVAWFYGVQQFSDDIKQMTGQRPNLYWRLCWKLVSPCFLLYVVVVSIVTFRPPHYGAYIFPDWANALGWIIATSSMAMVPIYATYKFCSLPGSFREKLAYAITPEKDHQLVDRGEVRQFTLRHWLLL

| Compound | Effect on duration of immobility in the forced swimming test (rats) | Inhibition in CNS receptor screening, majority of the receptor target sites [1] | Inhibition in CNS receptor screening, a few other target sites ([1]; only marginally so in some cases) | Ki [2] | Ki [3] |
| --- | --- | --- | --- | --- | --- |
| Oc1cccc(CN[C@H]2CC[C@@H](C(c3ccccc3)c3ccccc3)OC2)c1 [Compound 10f, 3-((((3S,6S)-6-benzhydryltetrahydro-2H-pyran-3-yl)amino)methyl)phenol] | significant reduction of immobility; also recorded: high efficacy in reducing immobility; also recorded: more efficacious than imipramine | less than 50% | greater than 50% |  |  |
| c1ccc(C(c2ccccc2)[C@@H]2CC[C@H](NCc3cccs3)CO2)cc1 [Compound 10g, (3S,6S)-6-benzhydryl-N-(thiophen-2-ylmethyl)tetrahydro-2H-pyran-3-amine] |  |  |  | 12.9 nM | 15.9 nM |
